These molecules were tested on Tetranychus cinnabarinus (assay: Acaricidal activity against eggs of Tetranychus cinnabarinus (carmine spider mite) in sieva bean leaves assessed as mortality at 2.5 mg/kg at 25 +/-1 degC treated for 3 secs measured after 4 days). Settings: 96 h.
Assay type: functional

| SMILES | mortality at 2.5 mg/kg [%] |
| --- | --- |
| CCN(C(=O)C(=O)OC1=C(c2c(C)cc(C)cc2C)C(=O)OC12CCCC2)c1ccccc1 | 100 |
| CCN(C(=O)C(=O)OC1=C(c2c(C)cc(C)cc2C)C(=O)OC12CCCC2)c1ccc(C)cc1C | 90 |
| CCN(C(=O)C(=O)OC1=C(c2c(C)cc(C)cc2C)C(=O)OC12CCCC2)c1ccc(Br)cc1 | 100 |
| CCN(C(=O)C(=O)OC1=C(c2c(C)cc(C)cc2C)C(=O)OC12CCCC2)c1ccc(C(F)(F)F)cc1 | 90 |

These molecules were tested on Ostrinia nubilalis (assay: Stomach toxicity against third-instar larval stage of Ostrinia nubilalis (European corn borer) in corn leaves assessed as mortality at 600 mg/kg at 25 +/-1 degC treated for 3-5 secs before larval infestation after 4 days by leaf-dip method). Settings: 96 h.
Assay type: functional
Summary of the method: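 Corn leaf disks (about 5 cm) were dipped for 3–5 s and air-dried. Each disk was placed in a 7 cm glass vessel with 10 third-instar corn borer larvae. Percentage mortality was scored 4 days after treatment. Controls were acetone-treated leaves. Run at 25 ± 1 °C.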

| SMILES | mortality at 600 mg/kg [%] |
| --- | --- |
| C#CCOC(=O)C(=O)OC1=C(c2c(C)cc(C)cc2C)C(=O)OC12CCCC2 | 70 |
| CCN(C(=O)C(=O)OC1=C(c2c(C)cc(C)cc2C)C(=O)OC12CCCC2)c1ccccc1 | 40 |
| CCN(C(=O)C(=O)OC1=C(c2c(C)cc(C)cc2C)C(=O)OC12CCCC2)c1ccc(C)cc1C | 20 |
| CCN(C(=O)C(=O)OC1=C(c2c(C)cc(C)cc2C)C(=O)OC12CCCC2)c1ccc(Br)cc1 | 40 |
| CCN(C(=O)C(=O)OC1=C(c2c(C)cc(C)cc2C)C(=O)OC12CCCC2)c1ccc(C(F)(F)F)cc1 | 30 |
| CCOC(=O)C(=O)OC1=C(c2c(C)cc(C)cc2C)C(=O)OC12CCCC2 | 20 |

What follows are molecules tested on Tetranychus cinnabarinus (assay: Acaricidal activity against eggs of Tetranychus cinnabarinus (carmine spider mite) in sieva bean leaves assessed as mortality at 0.5 mg/kg at 25 +/-1 degC treated for 3 secs measured after 4 days). Settings: 96 h.
Assay type: functional

| SMILES | mortality at 0.5 mg/kg [%] |
| --- | --- |
| CCN(C(=O)C(=O)OC1=C(c2c(C)cc(C)cc2C)C(=O)OC12CCCC2)c1ccccc1 | 50 |
| CCN(C(=O)C(=O)OC1=C(c2c(C)cc(C)cc2C)C(=O)OC12CCCC2)c1ccc(C)cc1C | 30 |
| CCN(C(=O)C(=O)OC1=C(c2c(C)cc(C)cc2C)C(=O)OC12CCCC2)c1ccc(Br)cc1 | 60 |
| CCN(C(=O)C(=O)OC1=C(c2c(C)cc(C)cc2C)C(=O)OC12CCCC2)c1ccc(C(F)(F)F)cc1 | 80 |

What follows are molecules tested on Mythimna separata (assay: Stomach toxicity against fourth-instar larval stage of Mythimna separata (Oriental armyworm) in compound-pretreated corn leaves assessed as mortality at 600 mg/kg at 25 +/-1 degC after 4 days). Settings: not given.
Assay type: functional
Summary of the method: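 Foliar application to oriental armyworm. Single corn leaves were laid on moistened filter paper in Petri dishes. Bioassays were run at 25 ± 1 °C.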

| SMILES | mortality at 600 mg/kg [%] |
| --- | --- |
| C#CCOC(=O)C(=O)OC1=C(c2c(C)cc(C)cc2C)C(=O)OC12CCCC2 | 50 |
| CCN(C(=O)C(=O)OC1=C(c2c(C)cc(C)cc2C)C(=O)OC12CCCC2)c1ccccc1 | 40 |
| CCN(C(=O)C(=O)OC1=C(c2c(C)cc(C)cc2C)C(=O)OC12CCCC2)c1ccc(C)cc1C | 30 |
| CCN(C(=O)C(=O)OC1=C(c2c(C)cc(C)cc2C)C(=O)OC12CCCC2)c1ccc(Br)cc1 | 80 |
| CCN(C(=O)C(=O)OC1=C(c2c(C)cc(C)cc2C)C(=O)OC12CCCC2)c1ccc(C(F)(F)F)cc1 | 50 |
| CCOC(=O)C(=O)OC1=C(c2c(C)cc(C)cc2C)C(=O)OC12CCCC2 | 80 |

Each molecule was assayed on Tetranychus cinnabarinus (assay: Acaricidal activity against eggs of Tetranychus cinnabarinus (carmine spider mite) in sieva bean leaves assessed as mortality at 0.25 mg/kg at 25 +/-1 degC treated for 3 secs measured after 4 days). Settings: 96 h.
Assay type: functional

| SMILES | mortality at 0.25 mg/kg [%] |
| --- | --- |
| CCN(C(=O)C(=O)OC1=C(c2c(C)cc(C)cc2C)C(=O)OC12CCCC2)c1ccccc1 | 30 |
| CCN(C(=O)C(=O)OC1=C(c2c(C)cc(C)cc2C)C(=O)OC12CCCC2)c1ccc(Br)cc1 | 40 |
| CCN(C(=O)C(=O)OC1=C(c2c(C)cc(C)cc2C)C(=O)OC12CCCC2)c1ccc(C(F)(F)F)cc1 | 60 |

What follows are molecules tested on Tetranychus cinnabarinus (assay: Acaricidal activity against eggs of Tetranychus cinnabarinus (carmine spider mite) in sieva bean leaves assessed as mortality at 5 mg/kg at 25 +/-1 degC treated for 3 secs measured after 4 days). Settings: 96 h.
Assay type: functional

| SMILES | mortality at 5 mg/kg [%] |
| --- | --- |
| C#CCOC(=O)C(=O)OC1=C(c2c(C)cc(C)cc2C)C(=O)OC12CCCC2 | 30 |
| CCN(C(=O)C(=O)OC1=C(c2c(C)cc(C)cc2C)C(=O)OC12CCCC2)c1ccccc1 | 100 |
| CCN(C(=O)C(=O)OC1=C(c2c(C)cc(C)cc2C)C(=O)OC12CCCC2)c1ccc(C)cc1C | 100 |
| CCN(C(=O)C(=O)OC1=C(c2c(C)cc(C)cc2C)C(=O)OC12CCCC2)c1ccc(Br)cc1 | 100 |
| CCN(C(=O)C(=O)OC1=C(c2c(C)cc(C)cc2C)C(=O)OC12CCCC2)c1ccc(C(F)(F)F)cc1 | 100 |
| CCOC(=O)C(=O)OC1=C(c2c(C)cc(C)cc2C)C(=O)OC12CCCC2 | 20 |

The molecules below were run on Tetranychus cinnabarinus (assay: Acaricidal activity against larvae of Tetranychus cinnabarinus (carmine spider mite) in sieva bean leaves assessed as mortality at 1 mg/kg at 25 +/-1 degC treated for 3 secs measured after 4 days). Settings: 96 h.
Assay type: functional

| SMILES | mortality at 1 mg/kg [%] |
| --- | --- |
| CCN(C(=O)C(=O)OC1=C(c2c(C)cc(C)cc2C)C(=O)OC12CCCC2)c1ccccc1 | 80 |
| CCN(C(=O)C(=O)OC1=C(c2c(C)cc(C)cc2C)C(=O)OC12CCCC2)c1ccc(C)cc1C | 60 |
| CCN(C(=O)C(=O)OC1=C(c2c(C)cc(C)cc2C)C(=O)OC12CCCC2)c1ccc(Br)cc1 | 90 |
| CCN(C(=O)C(=O)OC1=C(c2c(C)cc(C)cc2C)C(=O)OC12CCCC2)c1ccc(C(F)(F)F)cc1 | 50 |

What follows are molecules tested on Tetranychus cinnabarinus (assay: Acaricidal activity against larvae of Tetranychus cinnabarinus (carmine spider mite) in sieva bean leaves assessed as mortality at 0.5 mg/kg at 25 +/-1 degC treated for 3 secs measured after 4 days). Settings: 96 h.
Assay type: functional

| SMILES | mortality at 0.5 mg/kg [%] |
| --- | --- |
| CCN(C(=O)C(=O)OC1=C(c2c(C)cc(C)cc2C)C(=O)OC12CCCC2)c1ccccc1 | 60 |
| CCN(C(=O)C(=O)OC1=C(c2c(C)cc(C)cc2C)C(=O)OC12CCCC2)c1ccc(C)cc1C | 20 |
| CCN(C(=O)C(=O)OC1=C(c2c(C)cc(C)cc2C)C(=O)OC12CCCC2)c1ccc(Br)cc1 | 50 |
| CCN(C(=O)C(=O)OC1=C(c2c(C)cc(C)cc2C)C(=O)OC12CCCC2)c1ccc(C(F)(F)F)cc1 | 40 |

These molecules were tested on Helicoverpa armigera (assay: Stomach toxicity against third-instar larval stage of Helicoverpa armigerain compound-pretreated corn leaves assessed as mortality at 600 mg/kg at 25 +/-1 degC after 4 days by leaf-dip method). Settings: not given.
Assay type: functional
Summary of the method: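 Leaf-dip assay on cotton bollworm. Corn leaves were dipped in test solution and air-dried. The treated pieces were placed individually into 24-hole boxes. Run at 25 ± 1 °C.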

| SMILES | mortality at 600 mg/kg [%] |
| --- | --- |
| C#CCOC(=O)C(=O)OC1=C(c2c(C)cc(C)cc2C)C(=O)OC12CCCC2 | 20 |
| CCN(C(=O)C(=O)OC1=C(c2c(C)cc(C)cc2C)C(=O)OC12CCCC2)c1ccccc1 | 40 |
| CCN(C(=O)C(=O)OC1=C(c2c(C)cc(C)cc2C)C(=O)OC12CCCC2)c1ccc(C)cc1C | 20 |
| CCN(C(=O)C(=O)OC1=C(c2c(C)cc(C)cc2C)C(=O)OC12CCCC2)c1ccc(Br)cc1 | 30 |
| CCN(C(=O)C(=O)OC1=C(c2c(C)cc(C)cc2C)C(=O)OC12CCCC2)c1ccc(C(F)(F)F)cc1 | 10 |
| CCOC(=O)C(=O)OC1=C(c2c(C)cc(C)cc2C)C(=O)OC12CCCC2 | 10 |

These molecules were tested on Tetranychus cinnabarinus (assay: Acaricidal activity against larvae of Tetranychus cinnabarinus (carmine spider mite) in sieva bean leaves assessed as mortality at 10 mg/kg at 25 +/-1 degC treated for 3 secs measured after 4 days). Settings: 96 h.
Assay type: functional

| SMILES | mortality at 10 mg/kg [%] |
| --- | --- |
| C#CCOC(=O)C(=O)OC1=C(c2c(C)cc(C)cc2C)C(=O)OC12CCCC2 | 30 |
| CCN(C(=O)C(=O)OC1=C(c2c(C)cc(C)cc2C)C(=O)OC12CCCC2)c1ccccc1 | 100 |
| CCN(C(=O)C(=O)OC1=C(c2c(C)cc(C)cc2C)C(=O)OC12CCCC2)c1ccc(C)cc1C | 100 |
| CCN(C(=O)C(=O)OC1=C(c2c(C)cc(C)cc2C)C(=O)OC12CCCC2)c1ccc(Br)cc1 | 100 |
| CCN(C(=O)C(=O)OC1=C(c2c(C)cc(C)cc2C)C(=O)OC12CCCC2)c1ccc(C(F)(F)F)cc1 | 100 |
| CCOC(=O)C(=O)OC1=C(c2c(C)cc(C)cc2C)C(=O)OC12CCCC2 | 50 |

What follows are molecules tested on Plutella xylostella (assay: Stomach toxicity against third-instar larval stage of Plutella xylostella (diamondback moth) in cabbage leaves assessed as mortality at 200 mg/kg at 25 +/-1 degC treated for 3 secs before larval infestation after 4 days by leaf-dip method). Settings: 96 h.
Assay type: functional
Summary of the method: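 Cabbage leaf disks (6 cm × 2 cm) were dipped in test solution for 3 s and air-dried. Each disk was placed in a glass tube and given seven third-instar diamondback moth larvae. Percentage mortality was scored after 4 days. Controls were water and dimethylformamide. Each treatment was done three times at 25 ± 1 °C.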

| SMILES | mortality at 200 mg/kg [%] |
| --- | --- |
| CCOC(=O)C(=O)OC1=C(c2c(C)cc(C)cc2C)C(=O)OC12CCCC2 | 70 |

The molecules below were run on Tetranychus cinnabarinus (assay: Acaricidal activity against eggs of Tetranychus cinnabarinus (carmine spider mite) in sieva bean leaves assessed as mortality at 1 mg/kg at 25 +/-1 degC treated for 3 secs measured after 4 days). Settings: 96 h.
Assay type: functional

| SMILES | mortality at 1 mg/kg [%] |
| --- | --- |
| CCN(C(=O)C(=O)OC1=C(c2c(C)cc(C)cc2C)C(=O)OC12CCCC2)c1ccccc1 | 90 |
| CCN(C(=O)C(=O)OC1=C(c2c(C)cc(C)cc2C)C(=O)OC12CCCC2)c1ccc(C)cc1C | 70 |
| CCN(C(=O)C(=O)OC1=C(c2c(C)cc(C)cc2C)C(=O)OC12CCCC2)c1ccc(Br)cc1 | 90 |
| CCN(C(=O)C(=O)OC1=C(c2c(C)cc(C)cc2C)C(=O)OC12CCCC2)c1ccc(C(F)(F)F)cc1 | 90 |

These molecules were tested on Tetranychus cinnabarinus (assay: Acaricidal activity against larvae of Tetranychus cinnabarinus (carmine spider mite) in sieva bean leaves assessed as mortality at 5 mg/kg at 25 +/-1 degC treated for 3 secs measured after 4 days). Settings: 96 h.
Assay type: functional

| SMILES | mortality at 5 mg/kg [%] |
| --- | --- |
| C#CCOC(=O)C(=O)OC1=C(c2c(C)cc(C)cc2C)C(=O)OC12CCCC2 | 0 |
| CCN(C(=O)C(=O)OC1=C(c2c(C)cc(C)cc2C)C(=O)OC12CCCC2)c1ccccc1 | 100 |
| CCN(C(=O)C(=O)OC1=C(c2c(C)cc(C)cc2C)C(=O)OC12CCCC2)c1ccc(C)cc1C | 100 |
| CCN(C(=O)C(=O)OC1=C(c2c(C)cc(C)cc2C)C(=O)OC12CCCC2)c1ccc(Br)cc1 | 100 |
| CCN(C(=O)C(=O)OC1=C(c2c(C)cc(C)cc2C)C(=O)OC12CCCC2)c1ccc(C(F)(F)F)cc1 | 100 |
| CCOC(=O)C(=O)OC1=C(c2c(C)cc(C)cc2C)C(=O)OC12CCCC2 | 0 |

The molecules below were run on Tetranychus cinnabarinus (assay: Acaricidal activity against larvae of Tetranychus cinnabarinus (carmine spider mite) in sieva bean leaves assessed as mortality at 2.5 mg/kg at 25 +/-1 degC treated for 3 secs measured after 4 days). Settings: 96 h.
Assay type: functional

| SMILES | mortality at 2.5 mg/kg [%] |
| --- | --- |
| CCN(C(=O)C(=O)OC1=C(c2c(C)cc(C)cc2C)C(=O)OC12CCCC2)c1ccccc1 | 90 |
| CCN(C(=O)C(=O)OC1=C(c2c(C)cc(C)cc2C)C(=O)OC12CCCC2)c1ccc(C)cc1C | 90 |
| CCN(C(=O)C(=O)OC1=C(c2c(C)cc(C)cc2C)C(=O)OC12CCCC2)c1ccc(Br)cc1 | 100 |
| CCN(C(=O)C(=O)OC1=C(c2c(C)cc(C)cc2C)C(=O)OC12CCCC2)c1ccc(C(F)(F)F)cc1 | 80 |

Reference: ChEMBL document CHEMBL3045256, “Design, synthesis, structure, and acaricidal/insecticidal activity of novel spirocyclic tetronic acid derivatives containing an oxalyl moiety” (2011)
